{"source": "paper PMC3831729", "about": "(Indian Journal of Pharmaceutical Sciences, 2013)", "key": {"[1]": {"system": "M. tuberculosis H37Rv (MTB)", "test": "Microplate alamar blue assay", "assay_type": "cell-based, Mycobacterium tuberculosis", "conditions": "MABA, screened at 100-1.56 μg/ml; - indicates no inhibition"}, "[2]": {"system": "M. tuberculosis H37Rv versus NIH 3T3", "test": "Selectivity index", "parameters": "species or system Mycobacterium tuberculosis", "conditions": "IC50 NIH 3T3 / MIC M. tuberculosis H37Rv", "how_it_was_run": "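SI = IC50/MIC. MIC against M. tuberculosis H37Rv came from broth microdilution microplate alamar blue assay (MABA), with compounds tested at 100-1.56 μg/ml. […] IC50 was derived by nonlinear regression of % inhibition against log10 concentration.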"}, "Bacillus lentus": {"system": "Bacillus lentus", "test": "Zone of inhibition, disk diffusion", "assay_type": "cell-based"}, "Coryne bacterium": {"system": "Coryne bacterium", "test": "Zone of inhibition, disk diffusion", "assay_type": "cell-based"}, "Escherichia coli": {"system": "Escherichia coli", "test": "Zone of inhibition, disk diffusion", "assay_type": "cell-based", "conditions": "E. coli, 100 μg/disk"}, "Rhodospirillum rubrum": {"system": "Rhodospirillum rubrum", "test": "MIC, two-fold serial dilution", "assay_type": "cell-based", "conditions": "24 h, read-out: R. ruberum MIC× 10^−3"}, "Vibrio cholerae": {"system": "Vibrio cholerae", "test": "MIC, two-fold serial dilution", "assay_type": "cell-based", "conditions": "24 h, read-out: V. cholerae MIC× 10^−3"}, "Candida albicans": {"system": "Candida albicans", "test": "MIC, two-fold serial dilution", "assay_type": "cell-based", "conditions": "read-out: C. albicans MIC× 10^−3", "how_it_was_run": "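Fungal MIC determined by two-fold serial dilution, with clotrimazole as reference standard. Growth was scored visually after 72-96 h incubation. MIC was taken as the lowest concentration with no visible growth.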"}}, "data": [{"smiles": "CC[C@@H](CO)NCCN[C@@H](CC)CO", "note": "[Ethambutol, ethambutol]", "values": [{"measurement": "TB Activity MIC×10^-3 (MTB37RV)", "setting": "[1]", "value": "07.60 ×10^-3 μM/ml"}]}, {"smiles": "CC(=O)NCN1N=C(C)C(=NNn2c(-c3ccccc3)nc3ccccc3c2=O)C1=O", "note": "[QP9, N-{[-3-methyl-5-oxo-4-[2-(4-oxo-2-phenyl-3,4-dihydroquinazolin-3-yl)hydrazin-1-ylidene]-4,5-dihydro-1H-pyrazol-1-yl]methyl}acetamide]", "values": [{"measurement": "Selective Index (SI) (SI=IC50/MIC)", "setting": "[2]", "value": 18.16}, {"measurement": "B. lentus % of I", "setting": "Bacillus lentus", "value": 95, "unit": "%"}]}, {"smiles": "CC1=NN(CNc2ccc(O)cc2)C(=O)C1=NNn1c(-c2ccccc2)nc2ccccc2c1=O", "note": "[QP3, 3-{2-[-1-{[(4-hydroxyphenyl)amino]methyl}-3-methyl-5-oxo-4,5-dihydro-1H-pyrazol-4-ylidene] hydrazin-1-yl}-2-phenyl-3,4-dihydroquinazolin-4-one]", "values": [{"measurement": "Selective Index (SI) (SI=IC50/MIC)", "setting": "[2]", "value": "01.16"}]}, {"smiles": "CC1=NN(CNc2ccc(C(=O)O)cc2)C(=O)C1=NNn1c(-c2ccccc2)nc2ccccc2c1=O", "note": "[QP6, 4-({[-3-methyl-5-oxo-4-[2-(4-oxo-2-phenyl-3,4-dihydroquinazolin-3-yl)hydrazin-1-ylidene]-4,5-dihydro-1H-pyrazol-1-yl]methyl}amino)benzoic acid]", "values": [{"measurement": "C. bacterium % of I", "setting": "Coryne bacterium", "value": 90, "unit": "%"}, {"measurement": "antibacterial activity relative to standard drug ciprofloxacin", "setting": "Escherichia coli", "value": 1.5, "unit": "times"}]}, {"smiles": "O=C1NN=C(N=Cc2ccccc2O)C1=NNn1c(-c2ccccc2)nc2ccccc2c1=O", "note": "[QSP2, 3-{2-[-3-[-[(2-hydroxyphenyl)methylidene]amino]-5-oxo-4,5-dihydro-1H-pyrazol-4-ylidene]hydrazin-1-yl}-2-phenyl-3,4-dihydroquinazolin-4-one]", "values": [{"measurement": "Selective Index (SI) (SI=IC50/MIC)", "setting": "[2]", "value": 16.32}]}, {"smiles": "O=C(O)c1cn(C2CC2)c2cc(N3CCNCC3)c(F)cc2c1=O", "note": "[CFN, ciprofloxacin]", "values": [{"measurement": "TB Activity MIC×10^-3 (MTB37RV)", "setting": "[1]", "value": "09.40 ×10^-3 μM/ml"}]}, {"smiles": "O=C1NN=C(N=Cc2ccc(O)cc2O)C1=NNn1c(-c2ccccc2)nc2ccccc2c1=O", "note": "[QSP3, 3-{2-[-3-[-[(2,4-dihydroxyphenyl)methylidene]amino]-5-oxo-4,5-dihydro-1H-pyrazol-4-ylidene] hydrazin-1-yl}-2-phenyl-3,4-dihydroquinazolin-4-one]", "values": [{"measurement": "Selective Index (SI) (SI=IC50/MIC)", "setting": "[2]", "value": "08.35"}]}, {"smiles": "CC1=NN(CNc2ccc(Cl)cc2)C(=O)C1=NNn1c(-c2ccccc2)nc2ccccc2c1=O", "note": "[QP4, 3-{2-[-1-{[(4-chlorophenyl)amino]methyl}-3-methyl-5-oxo-4,5-dihydro-1H-pyrazol-4-ylidene] hydrazin-1-yl}-2-phenyl-3,4-dihydroquinazolin-4-one]", "values": [{"measurement": "C. bacterium % of I", "setting": "Coryne bacterium", "value": 90, "unit": "%"}]}, {"smiles": "O=C1NN=C(N=Cc2ccc(O)c(O)c2)C1=NNn1c(-c2ccccc2)nc2ccccc2c1=O", "note": "[QSP4, 3-{2-[-3-[-[(3,4-dihydroxyphenyl)methylidene]amino]-5-oxo-4,5-dihydro-1H-pyrazol-4-ylidene] hydrazin-1-yl}-2-phenyl-3,4-dihydroquinazolin-4-one]", "values": [{"measurement": "MIC", "setting": "Rhodospirillum rubrum", "value": 26.7, "unit": "µM"}, {"measurement": "MIC", "setting": "Vibrio cholerae", "value": 26.7, "unit": "µM"}, {"measurement": "MIC", "setting": "Candida albicans", "value": 26.7, "unit": "µM"}]}, {"smiles": "CC1=NN(CNC(=O)c2ccccc2)C(=O)C1=NNn1c(-c2ccccc2)nc2ccccc2c1=O", "note": "[QP11, N-{[-3-methyl-5-oxo-4-[2-(4-oxo-2-phenyl-3,4-dihydroquinazolin-3-yl)hydrazin-1-ylidene]-4,5-dihydro-1H-pyrazol-1-yl]methyl}benzamide]", "values": [{"measurement": "B. lentus % of I", "setting": "Bacillus lentus", "value": 95, "unit": "%"}, {"measurement": "TB Activity MIC×10^-3 (MTB37RV)", "setting": "[1]", "value": "06.49 ×10^-3 μM/ml"}]}, {"smiles": "O=C1NN=C(N=Cc2ccccc2)C1=NNn1c(-c2ccccc2)nc2ccccc2c1=O", "note": "[QSP1, 3-{2-[-5-oxo-3-[-(phenylmethylidene)amino]-4,5-dihydro-1H-pyrazol-4-ylidene]hydrazin-1-yl}-2-phenyl-3,4-dihydroquinazolin-4-one]", "values": [{"measurement": "Selective Index (SI) (SI=IC50/MIC)", "setting": "[2]", "value": 10.92}]}]}
